Data on one molecule can be found in ChEMBL document CHEMBL1154181 (J Med Chem, 2009).

Test [1] has as its system Mus musculus. Put plainly: Antinociceptive activity against radiant heat-induced nociception in CD1 mouse assessed as tail withdrawal latency at 1 mg/kg, po measured after 15 to 120 mins postdose by tail flick test in presence of 0.1 to 1 mg/kg, ip alpha-1-adrenergic receptor antagonist prazosin administered 15 mins before compound infusion. Type of test: functional. The gist of the method:
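Male CD-1 mice given prazosin ip (0.1 or 1 mg/kg) 15 min before oral dosing at 1 mg/kg. Tail flick: radiant heat 3–4 cm from the tail tip, cut-off 15 s. Hot plate: 48.5 °C, cut-off 60 s. Baseline is the mean of three readings 15 min apart. Latency followed over time and expressed as %MPE.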
On the technique in general: Thermal pain tests record how soon the animal reacts.

In test [2] the test system is Mus musculus. In words: Antinociceptive activity against thermal nociception in po dosed CD1 mouse assessed as increase in latency period to elicit jumping or hind paw licking measured after 15 to 90 mins postdose by hot plate method in presence of 1 mg/kg, ip opioid receptor antagonist naloxone hydrochloride administered 30 mins before compound infusion. Type of test: functional. An outline of the steps:
(§1)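 Antagonist given ip 30 min before oral dosing (naloxone 1, mecamylamine 2, yohimbine 2, CGP 35348 50 mg/kg). Hot plate at 48.5 ± 0.1 °C inside a cylinder, cut-off 60 s; latencies at 15–90 min as %MPE. Peak-time quantal response (≥50% MPE); ED50 from at least four groups of six male CD-1 mice.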

The subject of test [3] is Mus musculus. Put plainly: Antinociceptive activity against radiant heat-induced nociception in po dosed CD1 mouse assessed as increase in tail withdrawal latency measured after 15 to 120 mins postdose by tail flick test in presence of 1 mg/kg, ip opioid receptor antagonist naloxone hydrochloride administered 30 mins before compound infusion. It counts as functional. The gist of the method:
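Antagonist given ip 30 min before oral dosing (naloxone 1, mecamylamine 2, yohimbine 2, CGP 35348 50 mg/kg). Tail flick with radiant heat at the tail tip, cut-off 15 s; latencies at 15–120 min converted to %MPE. Peak-time quantal response (≥50% MPE); ED50 from at least four groups of six male CD-1 mice.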

Test [4] has as its system Mus musculus. Put plainly: Antinociceptive activity against thermal nociception in po dosed CD1 mouse assessed as latency period to elicit jumping or hind paw licking at 1 mg/kg, po measured after 15 to 90 mins postdose by hot plate method. It counts as functional. An outline of the steps: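 Male CD-1 mice (25–30 g), dosed orally at 1 mg/kg. Tail flick: radiant heat focused 3–4 cm from the tail tip, cut-off 15 s at 15 V. Hot plate: 48.5 ± 0.1 °C, licking, paw jerk or jump, cut-off 60 s. Baseline is the mean of three readings 15 min apart. Latency followed to 120 min (tail) or 90 min (plate); data as %MPE.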

The target in test [5] is T1, Alpha-1A adrenergic receptor (Rattus norvegicus, UniProt P43140).
T1 sequence (P43140 whole entry): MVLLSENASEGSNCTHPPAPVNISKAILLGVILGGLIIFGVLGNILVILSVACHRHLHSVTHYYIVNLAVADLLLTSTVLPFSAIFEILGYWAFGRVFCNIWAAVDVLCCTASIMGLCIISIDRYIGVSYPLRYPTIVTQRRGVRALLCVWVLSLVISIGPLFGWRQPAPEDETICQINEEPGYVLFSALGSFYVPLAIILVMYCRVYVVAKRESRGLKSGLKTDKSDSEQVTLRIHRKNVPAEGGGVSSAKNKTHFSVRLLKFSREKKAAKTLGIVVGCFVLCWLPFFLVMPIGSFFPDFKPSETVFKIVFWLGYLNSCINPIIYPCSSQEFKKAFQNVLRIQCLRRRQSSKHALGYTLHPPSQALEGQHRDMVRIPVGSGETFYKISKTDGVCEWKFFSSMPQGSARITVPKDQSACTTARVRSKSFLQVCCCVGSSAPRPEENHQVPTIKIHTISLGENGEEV
Put plainly: Displacement of [3H]prazosin from adrenergic alpha1A receptor in Wistar rat submaxillary gland after 60 mins. Type of test: tissue-based. On the technique in general: In a radioligand displacement assay an active substance lowers the binding of a labelled ligand.

In test [6] the test system is Mus musculus. In words: Antinociceptive activity against thermal nociception in po dosed CD1 mouse assessed as increase in latency period to elicit jumping or hind paw licking measured after 15 to 90 mins postdose by hot plate method in presence of 2 mg/kg, ip alpha-2-adrenergic receptor antagonist yohimbine hydrochloride administered 30 mins before compound infusion. Type of test: functional. An outline of the steps:
as §1

For test [7], the target named is T2, Alpha-1B adrenergic receptor (Rattus norvegicus) (UniProt P15823).
T2 sequence (whole entry): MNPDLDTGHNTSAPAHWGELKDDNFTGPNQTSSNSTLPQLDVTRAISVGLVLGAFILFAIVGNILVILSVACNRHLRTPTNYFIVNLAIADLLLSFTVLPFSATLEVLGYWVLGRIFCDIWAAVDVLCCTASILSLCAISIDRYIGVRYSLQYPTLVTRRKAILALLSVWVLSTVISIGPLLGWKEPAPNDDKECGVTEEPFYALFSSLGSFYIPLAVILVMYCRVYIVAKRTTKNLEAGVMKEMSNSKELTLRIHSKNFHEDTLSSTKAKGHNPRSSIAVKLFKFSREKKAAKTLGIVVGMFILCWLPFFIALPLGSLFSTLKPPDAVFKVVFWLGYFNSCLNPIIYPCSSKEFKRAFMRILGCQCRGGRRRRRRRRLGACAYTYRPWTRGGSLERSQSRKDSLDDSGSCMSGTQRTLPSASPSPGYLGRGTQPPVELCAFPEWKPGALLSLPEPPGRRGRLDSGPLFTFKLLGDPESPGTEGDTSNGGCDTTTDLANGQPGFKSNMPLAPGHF
As to conditions: Wistar, Liver, Membrane, 10 uM.

In test [8] the target is T3, Alpha-2A adrenergic receptor (Homo sapiens, UniProt P08913).
T3 sequence (P08913 whole entry): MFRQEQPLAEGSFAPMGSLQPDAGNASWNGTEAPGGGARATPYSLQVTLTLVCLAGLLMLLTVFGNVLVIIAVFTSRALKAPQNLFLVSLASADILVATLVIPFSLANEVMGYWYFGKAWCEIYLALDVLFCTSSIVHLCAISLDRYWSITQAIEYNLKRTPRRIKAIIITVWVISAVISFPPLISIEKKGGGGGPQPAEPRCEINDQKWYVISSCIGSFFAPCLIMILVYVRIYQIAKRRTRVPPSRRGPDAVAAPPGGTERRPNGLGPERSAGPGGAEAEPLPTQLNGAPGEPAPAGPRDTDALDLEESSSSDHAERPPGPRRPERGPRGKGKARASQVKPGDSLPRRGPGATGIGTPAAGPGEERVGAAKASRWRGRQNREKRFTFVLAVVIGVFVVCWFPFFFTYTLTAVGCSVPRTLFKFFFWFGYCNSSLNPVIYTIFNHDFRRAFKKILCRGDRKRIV
In words: Displacement of [3H][…] from human recombinant adrenergic alpha2A receptor expressed in insect Sf9 cells after 60 mins.

In test [9] the target is T4, Alpha-2A adrenergic receptor (Homo sapiens) (UniProt P08913).
T4 sequence (whole entry): T3 sequence (P08913 whole entry)
Put plainly: Inhibition of [3H][…] binding to human recombinant adrenergic alpha2A receptor expressed in insect Sf9 cells at 10 uM after 60 mins. An outline of the steps: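 Sf9 membranes expressing human recombinant α2A, with 1 nM [3H]-MK-912. Nonspecific binding defined by 10 μM WB-4101. Buffer 50 mM Tris-HCl pH 7.4, 12.5 mM MgCl2, 2 mM EDTA. Incubated 60 min at 25 °C, then filtered and counted by scintillation. Duplicate; 1% DMSO final.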

As a reminder, the ED50 is the midpoint of the dose-response relation. The term IC50 denotes the concentration at which inhibition is half-maximal. One may read the Emax as the maximal effect, on the per cent scale that the assay sets.

Turning to `C=Cc1c(C)nn(CCCN2CCN(c3ccc(C)cc3)CC2)c(=O)c1N`, the Activity with Mus musculus [1] turned out to be 120 min; with Mus musculus [4], 30 min. The 50% effective dose (ED50) in the test with Mus musculus [2] was determined as 1.1 mg/kg; in the test with Mus musculus [3], 1.2 mg/kg; in the test with Mus musculus [6], 8.6 mg/kg. The IC50 in test [5] is 56 nM; in test [8], 320 nM. The Emax in [7] stood at 99%; in [9], 100%.
